Laboratory results as given in ChEMBL document CHEMBL3085751, “Synthesis of some new pyrazole-based 1,3-thiazoles and 1,3,4-thiadiazoles as anticancer agents” (Eur J Med Chem, 2013).

What was measured:
Format in all cases: functional, cell-based
MCF7 = assay: Cytotoxicity against human MCF7 cells after 72 hrs by SRB assay; settings: MCF7, 72 h
Procedure, shortened: (§1)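 Cells kept as monolayers at 37 °C in 5% CO2 with 10% heat-inactivated FBS; A549 was grown in DMEM, HepG2 and MCF-7 in RPMI. Trypsinized cells were seeded at 1000-2000/well, left 24 h, then exposed 72 h to a range of concentrations. Cells were fixed with 10% TCA (1 h, 4 °C) and stained with 0.4% SRB in 1% acetic acid for 10 min. Dye was dissolved in Tris-HCl, OD read at 564 nm, and IC50 taken from %-viability dose-response curves.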

HepG2 = assay: Cytotoxicity against human HepG2 cells after 72 hrs by SRB assay; settings: HepG2, 72 h; procedure, shortened: as §1
A549 = assay: Cytotoxicity against human A549 cells after 72 hrs by SRB assay; settings: A549, 72 h; procedure, shortened: as §1

Cc1c(-c2csc(NC(=S)Nc3ccccc3)n2)c(=O)n(-c2ccccc2)n1C
IC50 (MCF7): 10.1 µM
IC50 (HepG2): 8.35 µM
IC50 (A549): 7.74 µM

Cc1c(-c2csc(/N=c3\sc(-c4ccccc4)nn3-c3ccccc3)n2)c(=O)n(-c2ccccc2)n1C
IC50 (MCF7): > 100 µM
IC50 (HepG2): > 100 µM
IC50 (A549): > 100 µM

CC(=O)c1nn(-c2ccccc2)/c(=N/c2nc(-c3c(C)n(C)n(-c4ccccc4)c3=O)cs2)s1
IC50 (MCF7): > 100 µM
IC50 (HepG2): 67.1 µM
IC50 (A549): > 100 µM

CC(=O)c1nn(-c2ccc(Cl)cc2)/c(=N/c2nc(-c3c(C)n(C)n(-c4ccccc4)c3=O)cs2)s1
IC50 (MCF7): > 100 µM
IC50 (HepG2): > 100 µM
IC50 (A549): > 100 µM

CC(=O)c1nn(-c2ccc(C)cc2)/c(=N/c2nc(-c3c(C)n(C)n(-c4ccccc4)c3=O)cs2)s1
IC50 (MCF7): 56.8 µM
IC50 (HepG2): 31.7 µM
IC50 (A549): 20.7 µM

COc1ccc(-n2nc(C(C)=O)s/c2=N\c2nc(-c3c(C)n(C)n(-c4ccccc4)c3=O)cs2)cc1
IC50 (MCF7): 64.5 µM
IC50 (HepG2): 41.2 µM
IC50 (A549): 26.5 µM

CC(=O)c1nn(-c2ccc([N+](=O)[O-])cc2)/c(=N/c2nc(-c3c(C)n(C)n(-c4ccccc4)c3=O)cs2)s1
IC50 (MCF7): > 100 µM
IC50 (HepG2): > 100 µM
IC50 (A549): > 100 µM

CCOC(=O)c1nn(-c2ccccc2)/c(=N/c2nc(-c3c(C)n(C)n(-c4ccccc4)c3=O)cs2)s1
IC50 (MCF7): > 100 µM
IC50 (HepG2): > 100 µM
IC50 (A549): > 100 µM

CCOC(=O)c1nn(-c2ccc(Cl)cc2)/c(=N/c2nc(-c3c(C)n(C)n(-c4ccccc4)c3=O)cs2)s1
IC50 (MCF7): > 100 µM
IC50 (HepG2): > 100 µM
IC50 (A549): > 100 µM

CCOC(=O)c1nn(-c2ccc(C)cc2)/c(=N/c2nc(-c3c(C)n(C)n(-c4ccccc4)c3=O)cs2)s1
IC50 (MCF7): > 100 µM
IC50 (HepG2): > 100 µM
IC50 (A549): > 100 µM

CCOC(=O)c1nn(-c2ccc(OC)cc2)/c(=N/c2nc(-c3c(C)n(C)n(-c4ccccc4)c3=O)cs2)s1
IC50 (MCF7): 15.9 µM
IC50 (HepG2): 12.9 µM
IC50 (A549): 13.1 µM

CCOC(=O)c1nn(-c2ccc([N+](=O)[O-])cc2)/c(=N/c2nc(-c3c(C)n(C)n(-c4ccccc4)c3=O)cs2)s1
IC50 (MCF7): 10 µM
IC50 (HepG2): 8.11 µM
IC50 (A549): 8.68 µM

Cc1c(-c2csc(/N=C3\SCC(=O)N3c3ccccc3)n2)c(=O)n(-c2ccccc2)n1C
IC50 (MCF7): > 100 µM
IC50 (HepG2): 70.5 µM
IC50 (A549): > 100 µM

Cc1c(-c2csc(/N=C3\S/C(=C\c4ccccc4)C(=O)N3c3ccccc3)n2)c(=O)n(-c2ccccc2)n1C
IC50 (MCF7): > 100 µM
IC50 (HepG2): 63.4 µM
IC50 (A549): > 100 µM

Cc1c(-c2csc(/N=C3\S/C(=C\c4ccc(Cl)cc4)C(=O)N3c3ccccc3)n2)c(=O)n(-c2ccccc2)n1C
IC50 (MCF7): > 100 µM
IC50 (HepG2): > 100 µM
IC50 (A549): > 100 µM

Cc1c(-c2csc(/N=C3\S/C(=C\c4ccc(N(C)C)cc4)C(=O)N3c3ccccc3)n2)c(=O)n(-c2ccccc2)n1C
IC50 (MCF7): > 100 µM
IC50 (HepG2): > 100 µM
IC50 (A549): > 100 µM

COc1ccc(/C=C2\S/C(=N\c3nc(-c4c(C)n(C)n(-c5ccccc5)c4=O)cs3)N(c3ccccc3)C2=O)cc1
IC50 (MCF7): 26.1 µM
IC50 (HepG2): 13.2 µM
IC50 (A549): 9.1 µM

Cc1ccc(/C=C2\S/C(=N\c3nc(-c4c(C)n(C)n(-c5ccccc5)c4=O)cs3)N(c3ccccc3)C2=O)cc1
IC50 (MCF7): > 100 µM
IC50 (HepG2): > 100 µM
IC50 (A549): > 100 µM

Cc1c(-c2csc(/N=C3\S/C(=C\c4ccco4)C(=O)N3c3ccccc3)n2)c(=O)n(-c2ccccc2)n1C
IC50 (MCF7): 22.4 µM
IC50 (HepG2): 16.6 µM
IC50 (A549): 13.7 µM

COc1cccc2c1C(=O)c1c(O)c3c(c(O)c1C2=O)C[C@@](O)(C(=O)CO)C[C@@H]3O[C@H]1C[C@H](N)[C@H](O)[C@H](C)O1 [DOXORUBICIN]
IC50 (HepG2): 0.877 µM
IC50 (A549): 0.411 µM
